Tested on: Fibroblast
Assay: Multiplex assay against human fibroblast
Format: toxicity, cell-based
How it was run: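 Per cents of healthy-nucleus cells form the tubulin, mitochondrial-mass and membrane-permeability phenotype values. Live cells were stained at seeding with Hoechst33342, BioTracker Green Microtubule Cytoskeleton Dye, MitoTracker Red and Annexin V Alexa Fluor 680. After compound addition they were imaged on a CQ1 microscope at 37°C and 5% CO2, and CellPathfinder machine-learning gating split them into Hoechst high-intensity objects or normal cells, normal cells into healthy, pyknosed or fragmented nuclei, and pyknosed cells into mitotic or apoptotic.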

[1] = 12 h, 1 µM, compound concentration 1 uM, replicate 1
[2] = 12 h, 1 µM, compound concentration 1 uM, replicate 2
[3] = 12 h, 10 µM, compound concentration 10 uM, replicate 1
[4] = 12 h, 10 µM, compound concentration 10 uM, replicate 2
[5] = 24 h, 1 µM, compound concentration 1 uM, replicate 1
[6] = 24 h, 1 µM, compound concentration 1 uM, replicate 2
[7] = 24 h, 10 µM, compound concentration 10 uM, replicate 1
[8] = 24 h, 10 µM, compound concentration 10 uM, replicate 2
[9] = 48 h, 1 µM, compound concentration 1 uM, replicate 1
[10] = 48 h, 1 µM, compound concentration 1 uM, replicate 2
[11] = 48 h, 10 µM, compound concentration 10 uM, replicate 1
[12] = 48 h, 10 µM, compound concentration 10 uM, replicate 2

O=C1[C@H](Cc2ccc(O)cc2)N2C(=O)CCN(C(=O)NCc3ccccc3)[C@H]2CN1Cc1cccc2ccccc12
Population Apoptotic (%) [1]: 32%
Population Fragmented Nuclei (%) [1]: 18%
Population Healthy Nuclei (%) [1]: 57%
Population Hoechst High Intensity Objects (%) [1]: 3%
Population Membrane Permeable-Phenotype (%) [1]: 0%
Population Mitochondria Different-Phenotype (%) [1]: 11%
Population Mitotic Cells (%) [1]: 67%
Population Normal (%) [1]: 96%
Population Pyknosed Nuclei (%) [1]: 24%
Population Tubulin-Different-Phenotype (%) [1]: 47%
Total Cell Count [1]: 160
Population Apoptotic (%) [2]: 30%
Population Fragmented Nuclei (%) [2]: 27%
Population Healthy Nuclei (%) [2]: 45%
Population Hoechst High Intensity Objects (%) [2]: 2%
Population Membrane Permeable-Phenotype (%) [2]: 5%
Population Mitochondria Different-Phenotype (%) [2]: 13%
Population Mitotic Cells (%) [2]: 69%
Population Normal (%) [2]: 97%
Population Pyknosed Nuclei (%) [2]: 26%
Population Tubulin-Different-Phenotype (%) [2]: 58%
Total Cell Count [2]: 152
Population Apoptotic (%) [3]: 35%
Population Fragmented Nuclei (%) [3]: 18%
Population Healthy Nuclei (%) [3]: 58%
Population Hoechst High Intensity Objects (%) [3]: 8%
Population Membrane Permeable-Phenotype (%) [3]: 0%
Population Mitochondria Different-Phenotype (%) [3]: 24%
Population Mitotic Cells (%) [3]: 64%
Population Normal (%) [3]: 91%
Population Pyknosed Nuclei (%) [3]: 23%
Population Tubulin-Different-Phenotype (%) [3]: 84%
Total Cell Count [3]: 146
Population Apoptotic (%) [4]: 45%
Population Fragmented Nuclei (%) [4]: 23%
Population Healthy Nuclei (%) [4]: 45%
Population Hoechst High Intensity Objects (%) [4]: 9%
Population Membrane Permeable-Phenotype (%) [4]: 8%
Population Mitochondria Different-Phenotype (%) [4]: 15%
Population Mitotic Cells (%) [4]: 55%
Population Normal (%) [4]: 90%
Population Pyknosed Nuclei (%) [4]: 30%
Population Tubulin-Different-Phenotype (%) [4]: 83%
Total Cell Count [4]: 144
Population Apoptotic (%) [5]: 42%
Population Fragmented Nuclei (%) [5]: 16%
Population Healthy Nuclei (%) [5]: 62%
Population Hoechst High Intensity Objects (%) [5]: 3%
Population Membrane Permeable-Phenotype (%) [5]: 3%
Population Mitochondria Different-Phenotype (%) [5]: 7%
Population Mitotic Cells (%) [5]: 57%
Population Normal (%) [5]: 96%
Population Pyknosed Nuclei (%) [5]: 21%
Population Tubulin-Different-Phenotype (%) [5]: 49%
Total Cell Count [5]: 158
Population Apoptotic (%) [6]: 28%
Population Fragmented Nuclei (%) [6]: 30%
Population Healthy Nuclei (%) [6]: 47%
Population Hoechst High Intensity Objects (%) [6]: 2%
Population Membrane Permeable-Phenotype (%) [6]: 7%
Population Mitochondria Different-Phenotype (%) [6]: 8%
Population Mitotic Cells (%) [6]: 71%
Population Normal (%) [6]: 97%
Population Pyknosed Nuclei (%) [6]: 22%
Population Tubulin-Different-Phenotype (%) [6]: 58%
Total Cell Count [6]: 147
Population Apoptotic (%) [7]: 44%
Population Fragmented Nuclei (%) [7]: 15%
Population Healthy Nuclei (%) [7]: 62%
Population Hoechst High Intensity Objects (%) [7]: 10%
Population Membrane Permeable-Phenotype (%) [7]: 1%
Population Mitochondria Different-Phenotype (%) [7]: 44%
Population Mitotic Cells (%) [7]: 55%
Population Normal (%) [7]: 89%
Population Pyknosed Nuclei (%) [7]: 21%
Population Tubulin-Different-Phenotype (%) [7]: 83%
Total Cell Count [7]: 141
Population Apoptotic (%) [8]: 64%
Population Fragmented Nuclei (%) [8]: 25%
Population Healthy Nuclei (%) [8]: 47%
Population Hoechst High Intensity Objects (%) [8]: 7%
Population Membrane Permeable-Phenotype (%) [8]: 13%
Population Mitochondria Different-Phenotype (%) [8]: 21%
Population Mitotic Cells (%) [8]: 35%
Population Normal (%) [8]: 92%
Population Pyknosed Nuclei (%) [8]: 26%
Total Cell Count [8]: 137
Population Apoptotic (%) [9]: 62%
Population Fragmented Nuclei (%) [9]: 22%
Population Healthy Nuclei (%) [9]: 59%
Population Hoechst High Intensity Objects (%) [9]: 7%
Population Membrane Permeable-Phenotype (%) [9]: 2%
Population Mitochondria Different-Phenotype (%) [9]: 7%
Population Mitotic Cells (%) [9]: 37%
Population Normal (%) [9]: 92%
Population Pyknosed Nuclei (%) [9]: 17%
Population Tubulin-Different-Phenotype (%) [9]: 54%
Total Cell Count [9]: 164
Population Apoptotic (%) [10]: 54%
Population Fragmented Nuclei (%) [10]: 37%
Population Healthy Nuclei (%) [10]: 45%
Population Hoechst High Intensity Objects (%) [10]: 5%
Population Membrane Permeable-Phenotype (%) [10]: 5%
Population Mitochondria Different-Phenotype (%) [10]: 6%
Population Mitotic Cells (%) [10]: 45%
Population Normal (%) [10]: 94%
Population Tubulin-Different-Phenotype (%) [10]: 48%
Total Cell Count [10]: 135
Population Apoptotic (%) [11]: 85%
Population Fragmented Nuclei (%) [11]: 21%
Population Healthy Nuclei (%) [11]: 58%
Population Hoechst High Intensity Objects (%) [11]: 15%
Population Membrane Permeable-Phenotype (%) [11]: 0%
Population Mitochondria Different-Phenotype (%) [11]: 50%
Population Mitotic Cells (%) [11]: 14%
Population Normal (%) [11]: 84%
Population Pyknosed Nuclei (%) [11]: 20%
Population Tubulin-Different-Phenotype (%) [11]: 85%
Total Cell Count [11]: 124
Population Apoptotic (%) [12]: 66%
Population Fragmented Nuclei (%) [12]: 32%
Population Healthy Nuclei (%) [12]: 53%
Population Hoechst High Intensity Objects (%) [12]: 10%
Population Membrane Permeable-Phenotype (%) [12]: 5%
Population Mitochondria Different-Phenotype (%) [12]: 38%
Population Mitotic Cells (%) [12]: 33%
Population Normal (%) [12]: 89%
Population Pyknosed Nuclei (%) [12]: 14%
Population Tubulin-Different-Phenotype (%) [12]: 94%
Total Cell Count [12]: 119

— ChEMBL document CHEMBL5058577, “EUbOPEN Chemogenomics Library 2 (Multiplex)” (2022)
